# According to ChEMBL document CHEMBL1156002, “Synthesis, Raman, FT-IR, NMR spectroscopic characterization, antimicrobial activity, cytotoxicity and DNA binding of new mixed aza-oxo-thia macrocyclic compounds” (2009):
# Legend:
# Type in all cases: functional
# Klebsiella pneumoniae [1] = assay: Antibacterial activity against Klebsiella pneumoniae UC57 at 30 ug after 24 hrs by agar disk diffusion assay; details: UC57, 24 h, read-out: IZ
# Summary of the method: (§1)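 Disk diffusion with sterile 6 mm discs loaded with DMSO solutions of the test agents and placed on inoculated agar. Bacteria were pre-grown in Nutrient Broth at 30 °C for 24 h, and plates were incubated at 35 °C for 24 h. Each plate carried a reference antibiotic disc matched to the organism, and a DMSO-only solvent control was run.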
# Bacillus cereus [2] = assay: Antibacterial activity against Bacillus cereus ATCC 7064 at 30 ug after 24 hrs by agar disk diffusion assay; details: ATCC 7064, 24 h, read-out: IZ; summary of the method: as §1
# Staphylococcus aureus [3] = assay: Antibacterial activity against Staphylococcus aureus ATCC 6538 at 30 ug after 24 hrs by agar disk diffusion assay; details: ATCC 6538, 24 h, read-out: IZ
# Summary of the method: (§2)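 Sterile 6 mm paper discs were loaded with ligand solution freshly prepared in DMSO and placed on inoculated agar. The inoculum came from broth cultures: bacteria in Nutrient Broth at 30 °C for 24 h, yeasts in Malt Extract Broth for 48 h. Plates were incubated at 35 °C for 24 h (bacteria) or 25 °C for 72 h (yeasts). A DMSO solvent control and a reference antibiotic disc were included on each plate.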
# Listeria monocytogenes [4] = assay: Antibacterial activity against Listeria monocytogenes ATCC 15313 at 30 ug after 24 hrs by agar disk diffusion assay; details: ATCC 15313, 24 h, read-out: IZ; summary of the method: as §1
# [5] = system: Mycolicibacterium smegmatis; assay: Antibacterial activity against Mycobacterium smegmatis CCM 2067 at 30 ug after 24 hrs by agar disk diffusion assay; details: CCM 2067, 24 h, read-out: IZ; summary of the method: as §1
# Escherichia coli [6] = assay: Antibacterial activity against Escherichia coli ATCC 11230 at 30 ug after 24 hrs by agar disk diffusion assay; details: ATCC 11230, 24 h, read-out: IZ
# Summary of the method: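 Bacteria pre-grown in Nutrient Broth at 30 °C for 24 h. Sterile 6 mm discs loaded with compound solutions freshly made in DMSO were placed on inoculated agar and incubated at 35 °C for 24 h. The medium was supplemented with DMSO as a solvent control, and an appropriate reference antibiotic disc was added to each plate.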
# Micrococcus luteus [7] = assay: Antibacterial activity against Micrococcus luteus La 2971 at 30 ug after 24 hrs by agar disk diffusion assay; details: La 2971, 24 h, read-out: IZ; summary of the method: as §1
# Proteus vulgaris [8] = assay: Antibacterial activity against Proteus vulgaris ATCC 8427 at 30 ug after 24 hrs by agar disk diffusion assay; details: ATCC 8427, 24 h, read-out: IZ; summary of the method: as §1
# Pseudomonas aeruginosa [9] = assay: Antibacterial activity against Pseudomonas aeruginosa ATCC 27853 at 30 ug after 24 hrs by agar disk diffusion assay; details: ATCC 27853, 24 h, read-out: IZ; summary of the method: as §1
# [10] = system: Hanseniaspora guilliermondii; assay: Antifungal activity against Hanseniaspora guilliermondii DSM 3432 at 10 ug after 72 hrs by agar disk diffusion assay; details: DSM 3432, 72 h, read-out: IZ; summary of the method: as §2
# Kluyveromyces marxianus = assay: Antifungal activity against Kluyveromyces fragilis NRRL 2415 at 10 ug after 72 hrs by agar disk diffusion assay; details: NRRL 2415, 72 h, read-out: IZ; summary of the method: as §2
# Rhodotorula mucilaginosa = assay: Antifungal activity against Rhodotorula rubra DSM 70403 at 10 ug after 72 hrs by agar disk diffusion assay; details: DSM 70403, 72 h, read-out: IZ; summary of the method: as §2
# Debaryomyces hansenii = assay: Antifungal activity against Debaryomyces hansenii DSM 70238 at 10 ug after 72 hrs by agar disk diffusion assay; details: DSM 70238, 72 h, read-out: IZ; summary of the method: as §2
# Candida albicans = assay: Antifungal activity against Candida albicans ATCC 10231 at 10 ug after 72 hrs by agar disk diffusion assay; details: ATCC 10231, 72 h, read-out: IZ; summary of the method: as §2
# [11] = system: Mycolicibacterium smegmatis; assay: Antibacterial activity against Mycobacterium smegmatis CCM 2067 at 10 IU after 24 hrs by agar disk diffusion assay; summary of the method: as §1
# Pseudomonas aeruginosa [12] = assay: Antibacterial activity against Pseudomonas aeruginosa ATCC 27853 at 10 IU after 24 hrs by agar disk diffusion assay; summary of the method: as §1
# Bacillus cereus [13] = assay: Antibacterial activity against Bacillus cereus ATCC 7064 at 10 IU after 24 hrs by agar disk diffusion assay; summary of the method: as §1
# Staphylococcus aureus [14] = assay: Antibacterial activity against Staphylococcus aureus ATCC 6538 at 10 IU after 24 hrs by agar disk diffusion assay; summary of the method: as §1
# Klebsiella pneumoniae [15] = assay: Antibacterial activity against Klebsiella pneumoniae UC57 at 10 IU after 24 hrs by agar disk diffusion assay; summary of the method: as §1
# Listeria monocytogenes [16] = assay: Antibacterial activity against Listeria monocytogenes ATCC 15313 at 10 IU after 24 hrs by agar disk diffusion assay; summary of the method: as §1
# Micrococcus luteus [17] = assay: Antibacterial activity against Micrococcus luteus La 2971 at 10 IU after 24 hrs by agar disk diffusion assay; summary of the method: as §1
# Proteus vulgaris [18] = assay: Antibacterial activity against Proteus vulgaris ATCC 8427 at 10 IU after 24 hrs by agar disk diffusion assay; summary of the method: as §1
# Escherichia coli [19] = assay: Antibacterial activity against Escherichia coli ATCC 11230 at 10 IU after 24 hrs by agar disk diffusion assay; summary of the method: as §1
smiles,measurement,setting,value
CN[C@H](CC(C)C)C(=O)N[C@H]1C(=O)N[C@@H](CC(N)=O)C(=O)N[C@H]2C(=O)N[C@H]3C(=O)N[C@H](C(=O)N[C@H](C(=O)O)c4cc(O)cc(O)c4-c4cc3ccc4O)[C@H](O)c3ccc(c(Cl)c3)Oc3cc2cc(c3O[C@@H]2O[C@H](CO)[C@@H](O)[C@H](O)[C@H]2O[C@H]2C[C@](C)(N)[C@H](O)[C@H](C)O2)Oc2ccc(cc2Cl)[C@H]1O [VANCOMYCIN],zone of inhibition at 30 µg/disc,Klebsiella pneumoniae [1],22 mm
same,zone of inhibition at 30 µg/disc,Bacillus cereus [2],10 mm
same,zone of inhibition at 30 µg/disc,Staphylococcus aureus [3],13 mm
same,zone of inhibition at 30 µg/disc,Listeria monocytogenes [4],26 mm
same,zone of inhibition at 30 µg/disc,[5],20 mm
same,zone of inhibition at 30 µg/disc,Escherichia coli [6],22 mm
same,zone of inhibition at 30 µg/disc,Micrococcus luteus [7],20 mm
same,zone of inhibition at 30 µg/disc,Proteus vulgaris [8],18 mm
same,zone of inhibition at 30 µg/disc,Pseudomonas aeruginosa [9],34 mm
Clc1ccccc1C(c1ccccc1)(c1ccccc1)n1ccnc1 [CLOTRIMAZOLE],zone of inhibition at 10 µg/disc,[10],22 mm
same,zone of inhibition at 10 µg/disc,Kluyveromyces marxianus,15 mm
same,zone of inhibition at 10 µg/disc,Rhodotorula mucilaginosa,18 mm
same,zone of inhibition at 10 µg/disc,Debaryomyces hansenii,18 mm
same,zone of inhibition at 10 µg/disc,Candida albicans,16 mm
CC1(C)S[C@@H]2[C@H](NC(=O)Cc3ccccc3)C(=O)N2[C@H]1C(=O)O [PENICILLIN G],inhibition zone (IZ),[11],15 mm
same,inhibition zone (IZ),Pseudomonas aeruginosa [12],36 mm
same,inhibition zone (IZ),Bacillus cereus [13],8 mm
same,inhibition zone (IZ),Staphylococcus aureus [14],13 mm
same,inhibition zone (IZ),Klebsiella pneumoniae [15],18 mm
same,inhibition zone (IZ),Listeria monocytogenes [16],10 mm
same,inhibition zone (IZ),Micrococcus luteus [17],10 mm
same,inhibition zone (IZ),Proteus vulgaris [18],14 mm
same,inhibition zone (IZ),Escherichia coli [19],18 mm
